Reference: ChEMBL document CHEMBL1800018, “Discovery of a series of imidazo[4,5-b]pyridines with dual activity at angiotensin II type 1 receptor and peroxisome proliferator-activated receptor-γ” (J Med Chem, 2011)
Activity calls are given as the source filed them. The rule behind the calls is not given here.

How the values were obtained:
[1] = Volume of distribution at steady state in rat at 1 mg/kg, iv; type: ADME, organism-based; set-up: dose 1 mg/kg, route intravenous; conditions: in vivo, read-out: Vdss
[2] = Cmax in ZDF rat at 10 mg/kg, po; type: ADME, organism-based; set-up: dose 10 mg/kg, route oral; conditions: in vivo
Outline: (§1)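 Male ZDF rats; satellite animals outside the efficacy groups were given oral doses of 3, 10 or 100 mg/kg. Plasma Cmax and AUC were calculated from these animals.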

[3] = tested on: Rattus norvegicus; assay: Antidiabetic activity in ZDF rat assessed as body weight gain at 0.1 mg/kg, po QD for 40 days (reference value: 133+/-9 g); type: functional
Outline: (§2)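 Male ZDF rats, starting at about 6 weeks old, were dosed orally once daily for 40 days in 1.5% CMC/0.2% Tween 20 suspension, n = 8/group. Body weight was followed over the study. Gain was calculated per animal from day 0 to day 40 and compared with vehicle and pioglitazone (3 mg/kg) groups. Data are mean ± SEM.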

[4] = AUC in rat at 1 mg/kg, iv; type: ADME, organism-based; set-up: dose 1 mg/kg, route intravenous; conditions: plasma
[5] = AUC in ZDF rat at 3 mg/kg, po; type: ADME, organism-based; set-up: dose 3 mg/kg, route oral; conditions: plasma; outline: as §1
[6] = tested on: Rattus norvegicus; assay: Antidiabetic activity in ZDF rat assessed as body weight gain at 1 mg/kg, po QD for 40 days (reference value: 133+/-9 g); type: functional; outline: as §2
[7] = tested on: Rattus norvegicus; assay: Antidiabetic activity in ZDF rat assessed as adiponectin level at 30 mg/kg, po QD for 40 days (reference value: 11.9+/-1.5 ug/ml); type: functional
[8] = tested on: Rattus norvegicus; assay: Antidiabetic activity in ZDF rat assessed as blood glucose level at 3 mg/kg, po QD for 40 days (reference value: 771+/-60 mg/dL); type: functional
[9] = tested on: Rattus norvegicus; assay: Antidiabetic activity in ZDF rat assessed as body weight gain at 100 mg/kg, po QD for 40 days relative to pioglitazone; type: functional; outline: as §2
[10] = tested on: Rattus norvegicus; assay: Antidiabetic activity in ZDF rat assessed as body weight gain at 30 mg/kg, po QD for 40 days (reference value: 133+/-9 g); type: functional; outline: as §2
[11] = tested on: Rattus norvegicus; assay: Antidiabetic activity in ZDF rat assessed as body weight gain at 10 mg/kg, po QD for 40 days (reference value: 133+/-9 g); type: functional; outline: as §2
[12] = Half life in rat at 1 mg/kg, iv; type: ADME, organism-based; set-up: dose 1 mg/kg, route intravenous; conditions: in vivo
[13] = Cmax in SHR rat at 1 mg/kg, po; type: ADME, organism-based; set-up: dose 1 mg/kg, route oral; conditions: in vivo
Outline: (§3)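 SHR received a single oral dose of 1, 3 or 10 mg/kg. Systemic exposure was determined as plasma Cmax and AUC.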

[14] = tested on: Rattus norvegicus; assay: Antidiabetic activity in ZDF rat assessed as adiponectin level at 10 mg/kg, po QD for 40 days (reference value: 11.9+/-1.5 ug/ml); type: functional
[15] = tested on: Rattus norvegicus; assay: Antidiabetic activity in ZDF rat assessed as adiponectin level at 100 mg/kg, po QD for 40 days (reference value: 11.9+/-1.5 ug/ml); type: functional
[16] = Cmax in SHR rat at 10 mg/kg, po; type: ADME, organism-based; set-up: dose 10 mg/kg, route oral; conditions: in vivo; outline: as §3
[17] = tested on: Rattus norvegicus; assay: Antidiabetic activity in ZDF rat assessed as blood glucose level at 0.1 mg/kg, po QD for 40 days (reference value: 771+/-60 mg/dL); type: functional
[18] = tested on: Rattus norvegicus; assay: Antidiabetic activity in ZDF rat assessed as adiponectin level at 1 mg/kg, po QD for 40 days (reference value: 11.9+/-1.5 ug/ml); type: functional
[19] = tested on: Rattus norvegicus; assay: Antidiabetic activity in ZDF rat assessed as triglyceride level at 3 mg/kg, po QD for 40 days (reference value: 618+/-52 mg/dL); type: functional
[20] = target: T1, Peroxisome proliferator-activated receptor alpha (Homo sapiens) (UniProt Q07869); assay: Transactivation of human PPARalpha
T1 sequence (whole entry): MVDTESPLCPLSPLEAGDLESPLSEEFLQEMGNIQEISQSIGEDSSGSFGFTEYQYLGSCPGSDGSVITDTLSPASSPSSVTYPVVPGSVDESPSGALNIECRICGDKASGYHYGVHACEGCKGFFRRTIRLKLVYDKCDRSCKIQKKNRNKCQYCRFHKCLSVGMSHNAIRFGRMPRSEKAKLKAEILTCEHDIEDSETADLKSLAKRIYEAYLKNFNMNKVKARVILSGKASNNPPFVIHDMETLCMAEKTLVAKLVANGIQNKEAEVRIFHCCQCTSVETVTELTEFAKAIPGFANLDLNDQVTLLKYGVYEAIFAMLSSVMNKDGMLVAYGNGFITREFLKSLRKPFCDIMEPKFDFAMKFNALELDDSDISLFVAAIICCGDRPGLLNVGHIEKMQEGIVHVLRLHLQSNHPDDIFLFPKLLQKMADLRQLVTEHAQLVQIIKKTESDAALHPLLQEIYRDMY

[21] = tested on: Rattus norvegicus; assay: Antihypertensive activity in SHR rat assessed as decrease in arterial blood pressure at 10 mg/kg, po administered as single dose; type: functional, Artery
Outline: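 SHR carried aortic radiotelemetry transmitters implanted under Telazol anesthesia and recovered for at least 1 week. Rats were randomized by 2 h baseline mean BP. Each received vehicle by oral gavage on Day 0 and a single drug dose (0.3–10 mg/kg) on Day 1, with BP followed 20 h each day. The change was taken as Day 1 minus Day 0, n = 8/group.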

[22] = Oral bioavailability in rat at 5 mg/kg; type: ADME, organism-based; conditions: in vivo
[23] = species on record: Rattus norvegicus; assay: Steady state free plasma concentration in SHR rat; type: ADME, organism-based; conditions: in vivo, in the assay text read “ZDF rat” for “SHR rat”
[24] = tested on: Rattus norvegicus; assay: Antihypertensive activity in SHR rat assessed as decrease in arterial blood pressure at 10 mg/kg, po QD for 7 days; type: functional, Artery
[25] = target: T2, Type-2 angiotensin II receptor (Homo sapiens, UniProt P50052); assay: Binding affinity to human Angiotensin receptor 2
T2 sequence (P50052 whole entry): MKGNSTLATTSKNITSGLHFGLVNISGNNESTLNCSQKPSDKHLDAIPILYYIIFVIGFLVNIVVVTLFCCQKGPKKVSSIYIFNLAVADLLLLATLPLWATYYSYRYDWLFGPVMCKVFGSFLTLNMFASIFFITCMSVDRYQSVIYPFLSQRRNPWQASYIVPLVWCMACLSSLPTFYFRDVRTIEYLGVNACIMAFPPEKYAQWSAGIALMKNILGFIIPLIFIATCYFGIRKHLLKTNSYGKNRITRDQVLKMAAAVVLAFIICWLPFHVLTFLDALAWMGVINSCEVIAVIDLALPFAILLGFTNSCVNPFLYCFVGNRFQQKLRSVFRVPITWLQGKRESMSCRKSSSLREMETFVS

[26] = AUC in SHR rat at 1 mg/kg, po; type: ADME, organism-based; set-up: dose 1 mg/kg, route oral; conditions: plasma; outline: as §3
[27] = Cmax in ZDF rat at 100 mg/kg, po; type: ADME, organism-based; set-up: dose 100 mg/kg, route oral; conditions: in vivo; outline: as §1

CCc1nc2c(C)cc(CC(C)C)nc2n1[C@H]1CCc2cc(-c3ccccc3-c3nnn[nH]3)ccc21 showed a Vd [1] of 2.9 L/kg, a Cmax [2] of 2.73 µg/mL and an Activity [3] of 128 g. For the same molecule, the AUC [4] was 1.22 µg·h/mL, the AUC [5] was 4.4 µg·h/mL and the Activity [6] was 150 g. For the same molecule, the Activity [7] was 24.3 µg/mL, the Activity [8] was 520 mg/dL and the Activity [9] was 51%. It also gave an Activity [10] of 202 g, an Activity [11] of 200 g and a half-life [12] of 2.1 h. The Cmax [13] was 0.074 µg/mL, the Activity [14] was 24.4 µg/mL and the Activity [15] was 27.5 µg/mL. For the same molecule, the Cmax [16] was 3.07 µg/mL, the Activity [17] was 771 mg/dL and the Activity [18] was 10.2 µg/mL. The Activity [19] was 734 mg/dL, the Activity [20] was “inactive” and the Activity [21] was 36 mmHg. The bioavailability [22] was 80%, the “Cp(f)ss” value [23] was 2.6 nM and the Activity [24] was greater than 60 mmHg. For the same molecule, the Ki [25] was greater than 10 µM, the AUC [26] was 0.32 µg·h/mL and the Cmax [27] was 177 µg/mL.
